In the library only some 3.6% were active in any assay of this set; here they are far more common.
NS3 helicase inh: blocks Hepatitis C virus NS3 helicase unwinding | AID 1800 | inhibition, % at 10.9 µM | hit rate 0.56% among 290,000 | NS3 helicase DNA unwinding, Cy5 molecular beacon fluorescence;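 active = inhibition above the mean of all tested compounds plus 3 SD, set per campaign, cut at about 35% in these data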;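 also: 0% = DMSO wells and 100% = thioflavine S control wells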
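System: HCV NS3 helicase fragment; control set: DMSO and thioflavine S; technique: Cy5 fluorescence at 0 and 60 min, beacon hairpin quenching; reagent: beacon DNA duplex substrate plus ATP; replicates: singlicate; schedule: 1 h reaction at 25 °C, ATP-initiated; medium: MOPS buffer pH 6.5 with MgCl2, DTT, Tween20, BSA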
FGF22 binding: FGF22 (human) thermal shift binding | activity (Tm shift, normalised), % at 9.99 µM | recombinant FGF22 thermal shift, SYPRO orange fluorescence; percent of sucrose octasulfate shift, DMSO zero | hit rate 1.5% among 340,000;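 active = mean Tm shift, scaled 0 neutral to 100 positive control, at about 1.3% or above, every replicate too, limit read from the data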
Target sequence (Q9HCT0 whole entry, looked up): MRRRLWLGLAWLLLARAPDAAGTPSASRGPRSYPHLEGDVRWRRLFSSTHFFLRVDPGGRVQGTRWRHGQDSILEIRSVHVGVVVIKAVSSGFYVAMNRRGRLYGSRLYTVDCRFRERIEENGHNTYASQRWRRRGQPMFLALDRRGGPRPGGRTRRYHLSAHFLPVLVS
ZTA counter: counter-screen for EBNA-1 inhibitors: inhibitors of Epstein-Barr virus ZTA; P03206; ZTA-DNA binding, fluorescence polarization; inhibition, % at 11 µM; hit rate 0.15% among 320,000; AID 2234; in the data active = inhibition above about 33%
Target sequence (P03206 whole entry, looked up): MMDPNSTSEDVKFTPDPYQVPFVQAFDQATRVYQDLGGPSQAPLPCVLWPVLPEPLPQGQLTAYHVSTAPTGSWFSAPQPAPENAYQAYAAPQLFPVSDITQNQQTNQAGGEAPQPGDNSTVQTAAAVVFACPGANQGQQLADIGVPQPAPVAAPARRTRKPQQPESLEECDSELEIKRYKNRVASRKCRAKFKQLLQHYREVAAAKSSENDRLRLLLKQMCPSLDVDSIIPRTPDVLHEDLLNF
EBNA-1 inh: blocks EBNA-1 binding to DNA; EBNA-1 DNA binding, fluorescence polarization; inhibition, % at 14.8 µM; hit rate 0.34% among 300,000; AID 1950; in the data active = inhibition above about 28%
FID counter: counter-screen for HCV NS3 helicase inhibitors: DNA intercalator displacement | DNA fluorescent intercalator displacement, fluorescence | inhibition, % at 7.9 µM | hit rate 0.17% among 290,000; in the data active = inhibition above about 37%;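 also: 0% = vehicle and 100% = reference compound; higher means more ethidium bromide displaced from hairpin DNA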
GRIN3A LBD mod: modulators (binders) of human NR3A ligand-binding domain | NR3A LBD differential scanning fluorimetry, Tm shift; 0% = protein alone, 100% = glycine-bound protein | Tm shift relative to glycine control, % at 25 µM | hit rate 2.5% among 340,000 | AID 1259313;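 active = melting temperature shift of at least 10% of the positive control shift, at one fixed dose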
* = called active by the depositor; / = no result shown.

SMILES	NS3 helicase inh	FGF22 binding	ZTA counter	EBNA-1 inh	FID counter	GRIN3A LBD mod
O=C(CC(=O)Nc1ccc(Cl)cc1Cl)Nc1ccc(Cl)cc1Cl	-2	0	6	5	-4	-15
C=CCc1cccc(/C=N/NC(=O)c2ccc3nc[nH]c3c2)c1O	-11	0	16	8	10	11*
C[C@@H]1CN([C@H](C)CO)C(=O)CCCn2nncc2CO[C@H]1CN(C)C(=O)Nc1ccc(-c2cccs2)cc1	/	0	/	/	/	/
CCCC(=O)Nc1ccc2c(c1)C(=O)N(C)C[C@@H](OC)[C@H](C)CN(C(=O)CN(C)C)[C@H](C)CO2	/	0	/	/	/	/
COc1ccc(C(=O)NC(=S)NNC(=O)c2ccc3ccccc3n2)cc1	10	/	6	-1	-8	11*
CC[C@@H](C(=O)n1nc(C)cc1C)[C@H](NS(=O)(=O)c1ccc(C)cc1)c1ccccc1	3	/	4	-4	1	13*
O=C(Nc1ccc(CN2CCCCC2)cc1)Nc1ccccc1Cl	-10	0	-12	1	16	1
Cc1cc(S(=O)(=O)N2CCOCC2)ccc1OCC(=O)Nc1ccc(F)cc1	-3	0	17	7	-25	0
COc1ccc(NS(=O)(=O)c2ccc3oc(=O)ccc3c2)cc1	4	0	8	-5	0	1
Cc1ccc(NC(=S)N(CCCN2CCOCC2)Cc2cccs2)c(C)c1	-1	/	-21	2	2	0
Cc1cc([N+](=O)[O-])ccc1P(=O)(O)c1ccc([N+](=O)[O-])cc1C	/	0	/	/	/	15*
CCCOc1ccc(/C=C/C(=O)Nc2ccc([N+](=O)[O-])cc2)cc1	-1	/	8	-9	9	27*
CCCCN(C)CCNC(=O)C(=O)c1c(C)[nH]c2ccccc12	-5	0	12	1	4	1
CN1CCN(c2oc(-c3ccccc3F)nc2S(=O)(=O)c2ccc(Cl)cc2)CC1	-70	/	-4	1	8	10*
COc1ccc(-n2c(C)cc(C(=O)CN3C(=O)NC4(CCCc5sccc54)C3=O)c2C)cc1 (stereo unspecified)	-11	/	3	1	-20	-2
CCCCOC(=O)c1ccc(NC(C)=O)cc1	13	/	-1	-16	-7	7
CC(=O)Nc1ccc(S(=O)(=O)N(C)CC(=O)N/N=C/c2ccc(C(=O)O)cc2)cc1	4	0	4	3	-4	0
COC(=O)Nc1ccc2c(c1)OCO2	21	/	4	3	1	1
COc1ccc(Cl)cc1C(=O)O/N=C(\N)c1ccncc1	13	0	-23	0	-10	11*
O=C(CSc1ccccc1)Nc1ccc(N2CCOCC2)c(F)c1	-1	0	-3	-2	-13	-39
CS(=O)(=O)Nc1ccc(C2=NN(C(=O)c3ccco3)C(c3ccccc3)C2)cc1 (stereo unspecified)	-3	/	0	3	-11	12*
CN(C)CCCNc1nc(-c2ccccc2)nc2ccccc12	14	0	-9	-6	58*	1
COc1ccc(-c2[nH]c(-c3ccc(C)cc3)nc2SCC(=O)Nc2nccs2)cc1	6	/	0	-8	3	5
CCOC(=O)Cc1csc(NC(=O)CSc2nc3sc(C(=O)O)c(C)c3c(=O)[nH]2)n1	-4	/	-14	-1	-5	0
COc1ccc(N(CC(=O)Nc2ccc3c(c2)OCO3)S(=O)(=O)c2ccc(C)cc2)cc1OC	14	0	8	1	-11	4
SMILES	NS3 helicase inh	FGF22 binding	ZTA counter	EBNA-1 inh	FID counter	GRIN3A LBD mod
COc1ccc(C(=O)Nc2cccnc2Sc2ccc(Cl)cc2)cc1	-6	29*	-7	0	-16	-1
Cc1nc2cc(NC(=O)c3ccc([N+](=O)[O-])s3)ccc2s1	7	0	1	-4	12	24*
C#CCOCCOCCOCCNc1nc(N2CCOCC2)nc(N2CCN(C(=O)CCCCCCCCCCNC(=O)[C@H]([C@@H](C)CC)n3cc(CCCCN=C(N)N)nn3)CC2)n1	/	1	6	3	/	-3
Cc1ccc(Cn2c(C(C)Nc3nc(-c4ccc(Cl)c([N+](=O)[O-])c4)cs3)nc3cc(C(F)(F)F)ccc32)cc1 (stereo unspecified)	/	0	2	-4	/	14*
C[C@H](CO)N1C[C@H](C)[C@@H](CN(C)C(=O)Nc2ccc(C(F)(F)F)cc2)OCCCC[C@H](C)Oc2ccc(NC(=O)C3CCCCC3)cc2C1=O	/	0	/	/	/	/
CCOC(=O)C1CCN(S(=O)(=O)c2ccc3c(c2)CC(C)N3C(=O)C2CCC2)CC1 (stereo unspecified)	-9	0	8	-4	-54	24*
CCOc1ccc(S(=O)(=O)N2CCCCC2)cc1NC(=O)C1CCCC1	/	43*	/	/	/	/
C[C@H]1[C@@H]2C[C@@]3(O[C@H](c4ccccn4)N=C3C[C@@H]1c1ccccc1)N(Cc1ccncc1)C2=O	/	48*	/	/	/	/
CCOC(=O)c1cn(Cc2ccccc2)c2cc(C)nn2c1=O	0	0	-9	-14	-10	11*
Cc1ccc(-n2nnnc2SCC(=O)Nc2ccc(N3CCN(C)CC3)cc2)c(C)c1	-80	0	0	6	20	-2
CN1c2ccccc2C(O)=C(C(=S)Nc2ccc(Cl)cc2)S1(=O)=O	29	/	-2	1	7	28*
C[C@@H]1CN([C@H](C)CO)S(=O)(=O)c2ccc(-c3ccccc3)cc2O[C@@H]1CN(C)C	/	0	/	/	/	/
COc1cccc(C(=O)N=c2sc3c(C)ccc(OC)c3n2C)c1	/	0	2	3	/	12*
O=C(Nc1ccc2oc(-c3ccncc3)nc2c1)c1ccccc1	-10	0	10	9	0	-7
C[C@H](CO)N1C[C@H](C)[C@@H](CN(C)C(=O)CN(C)C)Oc2cc(C#CC3CC3)ccc2S1(=O)=O	/	0	/	/	/	/
COc1ccc(S(=O)(=O)Nc2ccc(F)c(F)c2)cc1Cl	-13	/	-12	-8	4	-3
C[C@H]1CN([C@@H](C)CO)C(=O)c2cc(C#Cc3cccc(F)c3)cnc2O[C@H]1CN(C)Cc1ccccn1	/	0	/	/	/	/
COc1ccc(C)cc1NC(=S)NNC(=O)c1c(Br)cnn1C	8	44*	18	-2	-23	-7
Cc1ccc(-c2nnc3ccc(SCC(=O)N4CCCc5ccccc54)nn23)cc1	7	/	2	-10	-8	18*
O=C(Cc1cccc2ccccc12)NN1C(=O)CSC1=S	31	44*	-7	3	-4	-2
CCOC(=O)C(=O)Cc1cccnn1	/	43*	/	/	/	-2
COc1ccccc1NS(=O)(=O)c1cc(NC(=O)C2CCC2)ccc1N1CCCCC1	-1	0	-4	-13	-3	0

Source: PubChem (several laboratories)
